# Screening data deposited in PubChem BioAssay by several laboratories.
# STAT3 blocker – IL-6 driven STAT3 reporter inhibitors, primary screen, U3A cells, luciferase, luminescence, MLSCN library; AID 862, 2007; hit rate 0.89% among 190,000; inhibition, % at 5.5 µM; IL-6 STAT3-luciferase reporter; host cell line lacks STAT1;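 active = inhibition above the mean inhibition across all screened compounds plus 3 SD, cut at about 44% in these data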;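 note: 0% = DMSO only wells and 100% = 100 µM nifuroxazide control wells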
# STAT3 act-1 – IL-6 driven STAT3 reporter potentiators, primary screen, U3A cells, luciferase, luminescence, MLSCN library; hit rate 0.91% among 190,000; IL-6 STAT3-luciferase reporter; 100% = signal with IL-6 EC80 alone; AID 871, 2007; activation (% of control), % at 5.6 µM;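 active = activation above the screen-wide mean of compound activation plus 3 SD, cut at about 130% in these data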;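 note: 0% = background luminescence of wells with medium and substrate only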
#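 System – human U3A cells carrying STAT3-luciferase construct · Probe or stimulus – Interleukin-6, 33 ng/mL · Schedule – compound 1 h, then IL-6 6 h at 37 °C · Signal – luminescence from STAT3-driven luciferase reporter · Evaluation – percent of IL-6-only median luminescence · Benchmarks – IL-6-only high control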
# APP 5'UTR act – activators of APP 5'UTR luciferase reporter, primary screen, SH-SY5Y cells. SH-SY5Y APP 5'UTR luciferase reporter, luminescence; zero percent = DMSO vehicle wells. activation, % at 2 µM. AID 1276, 2008. hit rate 1% among 190,000;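 active = activation above a set limit, based on mean plus 3 SD of controls, cut at about 140% in these data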
# NF-kB expr up – activators of NF-kB expression in neurons, primary screen, cell-based, HTS; human neuronal cells, NF-kB reporter expression; hits give high values; fold change at 12.5 µM; hit rate 1.6% among 190,000; AID 1239, 2008; in the data active = fold change above about 3.3
# STAT1 act-1 – STAT1 signaling activators, primary screen, cell-based, HTS, luciferase reporter; hit rate 2.6% among 200,000; NIH 3T3 STAT1-luciferase reporter, IFN-gamma, luminescence; 100% = IFN-gamma alone, no compound; activation (% of control), % at 5.5 µM;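 active = activation above the screen-wide mean activation plus 3 SD, cut at about 130% in these data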;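 note: raw ratio to IFN-gamma control signal so 100% means no change and 0% no light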
# STAT1 inh – STAT1 signaling inhibitors, primary screen, cell-based, HTS, luciferase reporter; NIH 3T3 STAT1-luciferase reporter, IFN-gamma, luminescence; inhibition, % at 5.5 µM; hit rate 0.35% among 200,000;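 active = inhibition above a set limit, the mean inhibition across all tested compounds plus 3 SD, cut at about 34% in these data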;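 note: 0% = IFN-gamma with DMSO and 100% = IFN-gamma with 300 µM nifuroxazide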
# STAT3 act-2 – STAT3 reporter potentiators, retest of hits, confirmation, U3A cells, luciferase, luminescence | shares compounds with STAT3 act-1 | IL-6 potentiation; U3A cells lack STAT1; 100 means same as IL-6 alone | potentiation (% of control), % at 5.7 µM | hit rate 64% among 1,200 | AID 1267, 2008;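 active = percent activation of the STAT3 luciferase reporter above a set limit taken from the earlier primary screen, cut at about 130% in these data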;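 note: 0% = background signal of medium plus substrate and 100% = median of IL-6 with DMSO wells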
# NFkB act STAT3ct – NF-kB reporter activators in human cells, counter-screen for STAT3 activator project; shares compounds with STAT3 act-1; NF-kappaB reporter activation; activation (% of control), % at 5.7 µM; hit rate 11% among 1,200; AID 1309, 2008; in the data active = activation above about 120%;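 note: reporter induced by TNF-alpha stimulation; 100% = median of stimulated DMSO wells and 0% = no signal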
# STAT1 act-2 – STAT1 reporter activators, IFN-gamma induced, counter-screen for STAT3 activator project, cell-based, NIH 3T3, luciferase luminescence; activation (% of control), % at 5.7 µM; hit rate 13% among 1,200; AID 1318, 2008; NIH 3T3 STAT1-luciferase reporter; shares compounds with STAT3 act-1;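 active = activation above the solvent-only control well mean plus 3 SD, set per screening run, cut at about 120% in these data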;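 note: 100% = IFN-gamma with DMSO median signal so 100% means no change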
# * marks the source's active call; other numbers are inactive results; . = not tested or not shown. In the library only some 4.9% were active in any assay of this set; here they are far more common.
SMILES,STAT3 blocker,STAT3 act-1,APP 5'UTR act,NF-kB expr up,STAT1 act-1,STAT1 inh,STAT3 act-2,NFkB act STAT3ct,STAT1 act-2
Cc1ccc(NC(=O)c2ccccc2N(C)S(=O)(=O)c2ccccc2)c(C)c1,-2,99,-3,0.91,104,-2,.,.,.
COC(=O)NNC(=O)c1ccccc1OC,-60,148*,-1,1.1,99,-2,166*,114,107
Cc1cccc2sc(NC(=O)CSc3nc4ccccc4o3)nc12,-44,136*,.,1.3,93,9,115,102,94
Cc1cc(C)c(C#N)c(OCC(=O)c2ccc(Br)cc2)n1,-6,108,0,0.85,100,0,.,.,.
Nc1ccc2oc(-c3cc(Br)ccc3Cl)nc2c1,17,92,-47,0.5,97,3,.,.,.
Cc1cccc(NS(=O)(=O)c2cc(C(=O)OCC(=O)Nc3cc(C)on3)ccc2C)c1,-47,147*,-4,1.2,102,-2,132,91,99
Cc1ccc2[nH]c(C)c(/C=N/Nc3nc4ccccc4s3)c2c1,-40,139*,90,0.72,106,-7,134*,104,101
COc1ccc2[nH]c(-c3cccc(F)c3)cc(=O)c2c1,-60,148*,-93,5.5*,128,-30,119,130*,126*
Cc1cccc(C)c1Nc1nnc(SC/C(O)=C(\C#N)c2nc3ccccc3[nH]2)s1,-55,143*,-9,0.64,91,10,152*,103,89
CCc1nc2c(c(=O)c3ccccc3n2C)c(=O)n1CCc1ccc(OC)cc1,-52,144*,-12,0.61,110,-11,202*,92,113
O[C@H]1COC2C1OC[C@@H]2O (stereo partly drawn),10,93,4,1.7,91,10,.,.,.
COc1ccc(S(=O)(=O)N2CCC(CN3C(=O)c4cccc5cccc(c45)C3=O)CC2)cc1,-66,152*,1,0.77,104,-4,135*,107,123*
O=C(NC1CCSC1=O)C1CCCCC1 (stereo not drawn),6,99,-4,1.3,103,-4,.,.,.
COc1ccc(C/C(C)=N/NC(=S)Nc2ccc(C(C)C)cc2)cc1,-1,104,5,0.74,100,0,.,.,.
O=[N+]([O-])c1ccc(Cl)c(/C=N/N2CCN(c3ccccc3)CC2)c1,-40,145*,-6,1.4,100,0,135*,100,100
COc1ccc(NC2=C(c3ccc(OC)cc3)C(=O)c3ccccc32)cc1,8,93,-9,1,100,0,.,.,.
O=C(O)c1ccc(N=NN2CCCC2)cc1,7,99,-1,1.3,110,-13,.,.,.
Cc1cc(C)c(S(=O)(=O)/N=C2/C=C(SCC(=O)O)C(=O)c3ccccc32)cc1C,-37,139*,-12,0.7,93,6,135*,97,96
CCC(=O)Oc1ccc2oc(=O)cc(C)c2c1,-8,110,-5,1.3,100,0,.,.,.
COc1cc([N+](=O)[O-])c(C(=O)N2CCOCC2)c([N+](=O)[O-])c1,3,95,6,1.1,92,11,.,.,.
Cc1ccc(CC(=O)Nc2cccnc2)cc1,8,96,-4,0.85,96,2,.,.,.
O=C(COc1ccccc1CNCc1ccccc1)Nc1ccccc1,-51,143*,.,1,102,-6,123,111,105
Cc1ccc(S(=O)(=O)N2CCCCC2)cc1C(=O)Nc1ccc2cn[nH]c2c1,-49,151*,2,0.87,87,15,135*,101,94
COC(=O)CNC(c1ccccc1Cl)c1cc(Br)ccc1NS(=O)(=O)c1ccc(C)cc1 (stereo not drawn),-3,106,28,0.77,110,-12,.,.,.
Cc1cccc(Nc2nnc(SC/C(O)=C(\C#N)c3nc4ccccc4[nH]3)s2)c1C,-63,148*,-8,0.61,87,16,145*,103,90
SMILES,STAT3 blocker,STAT3 act-1,APP 5'UTR act,NF-kB expr up,STAT1 act-1,STAT1 inh,STAT3 act-2,NFkB act STAT3ct,STAT1 act-2
Cc1cccc(NC(=O)COC(=O)Cc2c[nH]c3ccccc23)c1C,-16,111,-15,1.1,97,3,.,.,.
Cc1cc(C)cc(Oc2ccc(N)cc2)c1,1,103,-6,1.1,104,-5,.,.,.
O=C(OCc1nc2ccccc2s1)c1cnccn1,-37,136*,79,0.91,115,-17,146*,119,140*
O=C(Nc1nccs1)C1Cc2ccccc2CN1S(=O)(=O)c1ccc(F)cc1 (stereo not drawn),-44,138*,155*,1.6,123,-25,128,126*,148*
CSc1nc(/C=C2\C=Nc3ccccc32)c(O)n1C,-55,146*,9,1.2,100,0,155*,111,103
CN(C)/C=C1\C(=O)N(c2ccc(Cl)cc2)CS1(=O)=O,4,102,24,2,128,-31,.,.,.
CC(C)(C)C1C=C(Sc2ccccc2)C(=O)O1 (stereo not drawn),-5,103,3,1.3,108,-9,.,.,.
CCOC(=O)c1[nH]c2ccccc2c1NC(=O)CC,-110,194*,-5,1.1,92,9,148*,108,96
Cn1nc(-c2ccc(Cl)cc2)c2cc(C(=O)NCCCN3CCOCC3)sc21,-63,155*,-6,0.73,101,-1,134*,109,96
O=C/C(=C\Nc1ccc(Cl)cn1)c1nc2ccccc2o1,-40,137*,.,1.4,94,12,112,106,97
COc1ccccc1-c1nnc2n1N=C(c1ccc(O)c(O)c1)CS2,-38,136*,-95,3.4*,98,3,127,160*,125*
